Only some compounds are listed: those with a hit (about 2.7% of all), similar ones and a draw of the others.
Plk1 PBD FP – inhibitors of human Plk1 polo box domain binding; P53350; Plk1 PBD phosphopeptide binding, fluorescence polarization; inhibition, %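 (tested at about 20 µM)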; 97,000 compounds, 0.13% hits; AID 693; in the data active = inhibition above about 34%, passing the limit was not always enough
PTPN22 act – increases human PTPN22 phosphatase activity; Q9Y2R2; recombinant LYP, DiFMUP fluorescence; 0 = plate median, 100 = signal doubled; activation, % at 2 µM; 96,000 compounds, 0.11% hits;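 active = activation at 2 µM above a set limit, the mean plus 5 SD, cut at about 37% in these data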
Target sequence (Q9Y2R2 whole entry, looked up): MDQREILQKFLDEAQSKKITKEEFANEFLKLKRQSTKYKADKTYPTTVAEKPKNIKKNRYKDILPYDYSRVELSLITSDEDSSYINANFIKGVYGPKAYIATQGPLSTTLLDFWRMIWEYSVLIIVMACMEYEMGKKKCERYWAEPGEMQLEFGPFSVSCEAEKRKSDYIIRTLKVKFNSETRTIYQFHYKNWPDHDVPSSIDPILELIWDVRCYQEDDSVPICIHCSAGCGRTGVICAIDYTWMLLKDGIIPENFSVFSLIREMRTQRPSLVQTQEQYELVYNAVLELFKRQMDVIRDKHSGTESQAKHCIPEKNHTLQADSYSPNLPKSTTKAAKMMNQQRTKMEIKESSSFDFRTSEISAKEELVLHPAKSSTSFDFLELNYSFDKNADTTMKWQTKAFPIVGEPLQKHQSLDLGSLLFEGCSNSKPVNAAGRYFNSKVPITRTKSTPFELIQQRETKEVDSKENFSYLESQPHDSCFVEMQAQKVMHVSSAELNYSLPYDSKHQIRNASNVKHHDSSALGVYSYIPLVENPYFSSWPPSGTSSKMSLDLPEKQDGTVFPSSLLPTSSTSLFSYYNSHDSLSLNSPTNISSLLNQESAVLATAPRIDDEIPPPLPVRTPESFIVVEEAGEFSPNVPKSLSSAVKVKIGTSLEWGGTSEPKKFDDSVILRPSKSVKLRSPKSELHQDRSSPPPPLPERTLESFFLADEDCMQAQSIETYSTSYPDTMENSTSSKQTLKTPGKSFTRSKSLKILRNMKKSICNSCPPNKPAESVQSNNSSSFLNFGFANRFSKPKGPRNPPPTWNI
PLK1 inh – PLK1 (human) kinase inhibition; recombinant PLK1 kinase, TR-FRET peptide phosphorylation; P53350; inhibition, % at 10 µM; AID 619; 97,000 compounds, 0.53% hits;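 active = inhibition of 50% or more in the single-concentration screen; inactive = inhibition below 50%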
HIV Rev-RRE inh – HIV Rev-RRE protein-RNA interaction inhibition; 97,000 compounds, 0.79% hits; Rev peptide-RRE RNA binding, FRET; P05866; inhibition, % at 8 µM; AID 704;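 active = inhibition above the screen-wide mean plus 3 SD, cut at about 35% in these data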
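Assay system: Labelled RRE RNA duplex and labelled Rev peptide | Times: 5 min preincubation and 15 min binding, 25 °C | Detection: FRET, ex 480 nm, em 540 and 671 nm | Evaluation: % inhibition of FRET ratio versus controls | Benchmarks: DMSO wells as 0% and neomycin B wells as 100% inhibition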
LYP inh 2 – LYP (human) phosphatase inhibition | inhibition, % at 2 µM | 96,000 compounds, 0.21% hits | Q9Y2R2 | recombinant LYP catalytic domain, DiFMUP fluorescence;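 active = inhibition at 2 µM at or above a set limit, the screen mean plus 3 SD, cut at about 24% in these data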
DAT uptake mod – human DAT dopamine uptake with cocaine, either direction | 110,000 compounds, 1.3% hits | AID 449768 | LLC-PK1 hDAT cells, [14C]-dopamine uptake with cocaine IC80; actives deviate in either direction | Q01959 | B-score at 10 µM;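 active = Z score or B-score, a plate-position-corrected score, falls beyond the plate's 99.7% confidence bounds, in either direction; inactive = both scores lie inside the 99.7% bounds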
Of the large screens only hits and unclear results are named; the others gave an inactive call; [ ] = another dose, or the depositor's remark.

O=C(Nc1ccc(OC(=O)c2ccco2)cc1)c1ccco1	none
O=C1CC(O)(C(F)(F)F)Oc2c1ccc1ccccc21 (stereo not given)	DAT uptake mod -3.5
O=S(=O)(c1ccccc1)c1nc(-c2ccccc2Cl)oc1NCCN1CCOCC1	none
NNC(=O)c1ccccc1CO	none (no result: Plk1 PBD FP, PTPN22 act, PLK1 inh, HIV Rev-RRE inh, LYP inh 2)
Clc1ccc(-c2cn3nc4c(nc3n2)CCCC4)cc1	HIV Rev-RRE inh 38
O=C(NCCCn1ccnc1)c1cc(S(=O)(=O)N2CCOCC2)c(Cl)cc1Cl	none (no result: Plk1 PBD FP, PTPN22 act, PLK1 inh, HIV Rev-RRE inh, LYP inh 2)
CCCCCC(=O)Nc1cccc(C2=NOC3(C2)C[C@H](C(N)=O)N(C(=O)c2ccccc2C(=O)c2ccccc2)C3)c1 (stereo not given in full)	DAT uptake mod 3.69 (no result: Plk1 PBD FP, PTPN22 act, PLK1 inh, HIV Rev-RRE inh, LYP inh 2)
C=CCO/N=C(/C)c1c(O)c(CC)c(-c2ccccc2)n(-c2ccccc2)c1=O	DAT uptake mod 2.9
Cc1ccc2c(CC(=O)OCc3csc(C)n3)coc2c1	DAT uptake mod -7.4
Cc1ccc(NC(=O)CN2C(=O)S/C(=C/c3ccc(-c4cc(C(=O)O)ccc4C)o3)C2=O)cc1C	LYP inh 2 34.8
O=c1[nH]c(Nc2ccc(F)cc2)cc2ccccc12	HIV Rev-RRE inh 47
Cn1c2c(c(=O)n(C)c1=O)C(C(F)(F)F)(C(F)(F)F)N=C(c1ccc(Cl)cc1)N2	DAT uptake mod -3.1
Cc1cc(C(=O)N[C@H](c2ccccc2)[C@@]2(C)C[C@@H]2[C@@H](C)C(=O)Nc2ccc3ccccc3c2)n(C)n1	none (no result: Plk1 PBD FP, PTPN22 act, PLK1 inh, HIV Rev-RRE inh, LYP inh 2)
C[n+]1cc[nH]c1SCC(=O)c1ccccc1	none
CCOC(=O)c1c(CN(CC)CC)oc2cc(Br)c(O)cc12	DAT uptake mod 4.1
COc1ccccc1CNC(=O)c1cnc2ccccn2c1=O	DAT uptake mod 3.51 (no result: Plk1 PBD FP, PTPN22 act, PLK1 inh, HIV Rev-RRE inh, LYP inh 2)
CC(C)Cc1nc2oc3c(N4CCN(CCO)CC4)ncnc3c2c2c1CCCC2	DAT uptake mod 2.43 (no result: Plk1 PBD FP, PTPN22 act, PLK1 inh, HIV Rev-RRE inh, LYP inh 2)
CCOC(=O)C1CCCN(C(=O)CSc2nccn2C)C1 (stereo not given)	DAT uptake mod -3
CCOC(=O)C1=C(C)OC(N)=C(C#N)C1c1c(C)nn(-c2ccccc2)c1Cl (stereo not given)	DAT uptake mod -7.43 (no result: Plk1 PBD FP, PTPN22 act, PLK1 inh, HIV Rev-RRE inh, LYP inh 2)
CCOc1ccc(C2Oc3nc(SC)nnc3-c3ccccc3N2C(C)=O)cc1OC (stereo not given)	none (no result: Plk1 PBD FP, PTPN22 act, PLK1 inh, HIV Rev-RRE inh, LYP inh 2)
CCC(=O)c1ccc(OCC(O)Cn2c(C)nc3ccccc32)cc1 (stereo not given)	none
COc1ccc(OC)c(C2C(C(=O)c3cc4ccccc4o3)=C(O)C(=O)N2c2cc(C)on2)c1 (stereo not given)	DAT uptake mod 3.8
Cc1noc(/C=C/N(C)C)c1S(=O)(=O)N1CCN(c2ccccc2)CC1	PLK1 inh 69 (no result: PTPN22 act, LYP inh 2)
Cc1cccc(N/C=C/c2onc(C)c2[N+](=O)[O-])c1	HIV Rev-RRE inh 95.1[fluorescence artefact?]
O=C(c1ccc(Cl)c(Cl)c1)N1CCC(=O)N(C(COCc2ccccc2)Cc2ccccc2)CC1 (stereo not given)	none (no result: Plk1 PBD FP, PTPN22 act, PLK1 inh, HIV Rev-RRE inh, LYP inh 2)
Cc1ccccc1NC(=O)CSc1nnc(-c2ccoc2C)n1CCc1ccccc1	none
CN1CCc2c(sc3c2C(=O)NC(c2ccccn2)N3)C1 (stereo not given)	HIV Rev-RRE inh 43
COc1ccc(Cn2nnnc2C(c2ccc(N(C)C)cc2)N2CCC(C)CC2)cc1 (stereo not given)	DAT uptake mod 2
COc1cc(C2C(C(=O)c3ccco3)=C(O)C(=O)N2CCc2ccccc2)ccc1O (stereo not given)	DAT uptake mod -3.3 (no result: Plk1 PBD FP, PTPN22 act, PLK1 inh, HIV Rev-RRE inh, LYP inh 2)
O=C(COc1ccc(S(=O)(=O)N2CCCCC2)cc1)NCc1cccnc1	none
CCCSc1nc(C)c(-c2csc(C(C#N)=C3CCCC3)n2)cc1C#N	LYP inh 2 26
Cc1sc2nc(NCCO)[nH]c(=O)c2c1C	PLK1 inh 64
CCOC(=O)CN1C(=O)N[C@@H](c2cccc(F)c2)C(C(=O)OC)=C1C	none (no result: Plk1 PBD FP, PTPN22 act, PLK1 inh, HIV Rev-RRE inh, LYP inh 2)
N#CC(C#N)C(c1ccsc1)c1c(-c2ccccc2)[nH][nH]c1=O (stereo not given)	none
N#C/C(=C\c1ccc(O)c(O)c1)S(=O)(=O)c1ccccc1	DAT uptake mod -2.62
COc1ccc(Cl)cc1C(=O)Nc1ccccc1N1CCN(C)CC1	DAT uptake mod 3.5
CC(C)(C)OC(=O)CN1C(=O)C(Sc2n[nH]c(-c3ccccc3)n2)CCc2ccccc21 (stereo not given)	none
Cc1ccccc1N1CCN(C(=O)c2ccccc2NC(=O)C2CC=CCC2C(=O)O)CC1 (stereo not given)	DAT uptake mod 2.1
O=C(CN1CCCC1)N1CCCc2c1c(=O)oc1ccc(OCc3ccccc3)cc21	DAT uptake mod 2.2
